Measured values of several laboratories.
Lines come from different studies, so protocols differ.
Target: Tyrosine-protein kinase Fer (FER, Homo sapiens, UniProt P16591)

Compound	assay	conditions	remaining binding
CN(CCCC(F)(F)F)c1nccc(-c2cnn3ncccc23)n1	binding	1 µM	65%
O=C(Nc1c[nH]nc1C(=O)NC1CCNCC1)c1cc(F)cc(F)c1	binding, competition with immobilised ligand	1 µM	100%
Cc1cnc(Nc2ccc(C(=O)N3CCC(N4CCCC4)CC3)cc2)nc1-c1cc2ccccc2s1	binding, competition with immobilised ligand	1 µM	84%
C=CC(=O)N1CCC(C(=O)NCC(=O)N2CCN(c3nc(-c4cnc(N)nc4C(F)F)nc(N4CCOCC4)n3)CC2)CC1	binding, competition with immobilised ligand	1 µM	87%
CO[C@H]1CC[C@H](CNc2ccc(S(=O)(=O)NC(=O)c3ccc(N4CCN(CC5=C(c6ccc(Cl)cc6)CC(C)(C)CC5)CC4)cc3Oc3cnc4[nH]ccc4c3)cc2[N+](=O)[O-])CC1	cell-free assay, competition with immobilised ligand	1 µM	67%
O=C(c1ccc(Nc2nccc(-c3cc4ccccc4s3)n2)cc1)N1CCC(N2CCCC2)CC1	binding, competition with immobilised ligand	1 µM	100%
N[C@H]1CCN(c2nccc(-c3cnn4ncccc34)n2)C1	binding	1 µM	97%
COc1ncc2cc3ccccc3nc2c1C#N	cell-free assay, competition with immobilised ligand	5 µM	100%
COc1ccc2cc(OCC3(C(=O)O)CN(C(=O)c4ccc(F)cc4)C3)ccc2c1	cell-free assay, competition with immobilised ligand	1 µM	74%
COc1ccnn2ncc(-c3ccnc(N(C)C)n3)c12	binding	1 µM	100%
CCC(=O)N[C@H]1CC[C@@H](C(=O)N(C)c2ccc(-c3nc4ccccc4o3)cc2)C1	cell-free assay, competition with immobilised ligand	1 µM	90%
CN(C)c1ncc(F)c(-c2cnn3ncccc23)n1	binding	1 µM	82%
Cc1c(C(=O)O)cc(-c2ccc(C3CCNCC3)cc2)c2ccc(-c3ccc(C(F)(F)F)cc3)cc12	binding, competition with immobilised ligand	1 µM	100%
O=C(c1ccc(Nc2ncc(Cl)c(-c3cc4ccccc4s3)n2)cc1)N1CCC(N2CCCC2)CC1	binding, competition with immobilised ligand	1 µM	76%
FC(F)(F)Oc1cccc(-c2cnc3ccc(-c4ccncc4)nn23)c1	cell-free assay, competition with immobilised ligand	5 µM	90%
C[C@@H]1CCN(c2nccc(-c3cnn4ncccc34)n2)C1	binding	1 µM	100%
CCN1CCN(Cc2ccc(C(=O)Nc3ccc(C)c(Oc4ccc5c(c4)CC(=O)N5)c3)cc2C(F)(F)F)CC1	binding, competition with immobilised ligand	1 µM	100%
CC(=O)c1c(NS(C)(=O)=O)c2cc(-c3ccc(Cl)cc3)c(-c3ccc(Cl)cc3Cl)nc2n(C)c1=O	cell-free assay, competition with immobilised ligand	1 µM	100%
CN(c1nccc(-c2cnn3ncccc23)n1)C1CC1	binding	1 µM	100%
CC(=O)N1CCC(c2ccc(C(=O)NC(=N)N)cc2C(F)(F)F)CC1	cell-free assay, competition with immobilised ligand	1 µM	96%
COc1cnc(Nc2cccc(S(N)(=O)=O)c2)nc1N1CCN(c2ccccc2)CC1	binding, competition with immobilised ligand	1 µM	100%
